# Laboratory results published in ChEMBL document CHEMBL5058577, “EUbOPEN Chemogenomics Library 2 (Multiplex)” (2022).
# Tested on: HEK-293T
# Test: Multiplex assay against HEK293T
# Format: toxicity, cell-based
# Conditions: human
# Summary of the method: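 Cells stained live at seeding with Hoechst33342, BioTracker Green Microtubule Cytoskeleton Dye, MitoTracker Red and Annexin V Alexa Fluor 680 were imaged on a CQ1 microscope at 37°C and 5% CO2 after compound addition. Their classification by CellPathfinder machine-learning gating ran from Hoechst high-intensity objects versus normal cells, to healthy, pyknosed or fragmented nuclei among normal cells, to mitotic or apoptotic among pyknosed cells. Tubulin, mitochondrial-mass and membrane-permeability phenotypes are per cents of healthy-nucleus cells.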
# [1] = 12 h, 1 µM, compound concentration 1 uM, replicate 1
# [2] = 12 h, 1 µM, compound concentration 1 uM, replicate 2
# [3] = 12 h, 10 µM, compound concentration 10 uM, replicate 1
# [4] = 12 h, 10 µM, compound concentration 10 uM, replicate 2
# [5] = 24 h, 1 µM, compound concentration 1 uM, replicate 1
# [6] = 24 h, 1 µM, compound concentration 1 uM, replicate 2
# [7] = 24 h, 10 µM, compound concentration 10 uM, replicate 1
# [8] = 24 h, 10 µM, compound concentration 10 uM, replicate 2
# [9] = 48 h, 1 µM, compound concentration 1 uM, replicate 1
# [10] = 48 h, 1 µM, compound concentration 1 uM, replicate 2
# [11] = 48 h, 10 µM, compound concentration 10 uM, replicate 1
# [12] = 48 h, 10 µM, compound concentration 10 uM, replicate 2
compound,measurement,setting,value
CCc1cc2cc(NS(=O)(=O)c3ccc(C#N)cc3)ccc2n(CC)c1=O,Population Apoptotic (%),[1],43%
same,Population Fragmented Nuclei (%),[1],8%
same,Population Healthy Nuclei (%),[1],78%
same,Population Hoechst High Intensity Objects (%),[1],9%
same,Population Membrane Permeable-Phenotype (%),[1],0%
same,Population Mitochondria Different-Phenotype (%),[1],37%
same,Population Mitotic Cells (%),[1],56%
same,Population Normal (%),[1],90%
same,Population Pyknosed Nuclei (%),[1],12%
same,Population Tubulin-Different-Phenotype (%),[1],28%
same,Total Cell Count,[1],411
same,Population Apoptotic (%),[2],40%
same,Population Fragmented Nuclei (%),[2],7%
same,Population Hoechst High Intensity Objects (%),[2],7%
same,Population Mitochondria Different-Phenotype (%),[2],64%
same,Population Mitotic Cells (%),[2],59%
same,Population Normal (%),[2],92%
same,Population Pyknosed Nuclei (%),[2],14%
same,Population Tubulin-Different-Phenotype (%),[2],29%
same,Total Cell Count,[2],338
same,Population Apoptotic (%),[3],38%
same,Population Fragmented Nuclei (%),[3],7%
same,Population Healthy Nuclei (%),[3],80%
same,Population Hoechst High Intensity Objects (%),[3],7%
same,Population Membrane Permeable-Phenotype (%),[3],0%
same,Population Mitochondria Different-Phenotype (%),[3],47%
same,Population Mitotic Cells (%),[3],61%
same,Population Normal (%),[3],92%
same,Population Pyknosed Nuclei (%),[3],12%
same,Population Tubulin-Different-Phenotype (%),[3],48%
same,Total Cell Count,[3],404
same,Population Apoptotic (%),[4],65%
same,Population Fragmented Nuclei (%),[4],6%
same,Population Healthy Nuclei (%),[4],69%
same,Population Hoechst High Intensity Objects (%),[4],16%
same,Population Mitochondria Different-Phenotype (%),[4],71%
same,Population Mitotic Cells (%),[4],34%
same,Population Normal (%),[4],83%
same,Population Pyknosed Nuclei (%),[4],23%
same,Population Tubulin-Different-Phenotype (%),[4],41%
same,Total Cell Count,[4],291
same,Population Apoptotic (%),[5],29%
same,Population Fragmented Nuclei (%),[5],8%
same,Population Healthy Nuclei (%),[5],80%
same,Population Hoechst High Intensity Objects (%),[5],5%
same,Population Membrane Permeable-Phenotype (%),[5],1%
same,Population Mitochondria Different-Phenotype (%),[5],19%
same,Population Mitotic Cells (%),[5],70%
same,Population Normal (%),[5],94%
same,Population Pyknosed Nuclei (%),[5],11%
same,Population Tubulin-Different-Phenotype (%),[5],18%
same,Total Cell Count,[5],510
same,Population Apoptotic (%),[6],43%
same,Population Fragmented Nuclei (%),[6],7%
same,Population Healthy Nuclei (%),[6],84%
same,Population Membrane Permeable-Phenotype (%),[6],0%
same,Population Mitochondria Different-Phenotype (%),[6],44%
same,Population Mitotic Cells (%),[6],56%
same,Population Pyknosed Nuclei (%),[6],7%
same,Population Tubulin-Different-Phenotype (%),[6],22%
same,Total Cell Count,[6],403
same,Population Apoptotic (%),[7],33%
same,Population Fragmented Nuclei (%),[7],9%
same,Population Healthy Nuclei (%),[7],80%
same,Population Hoechst High Intensity Objects (%),[7],6%
same,Population Membrane Permeable-Phenotype (%),[7],0%
same,Population Mitochondria Different-Phenotype (%),[7],36%
same,Population Mitotic Cells (%),[7],66%
same,Population Normal (%),[7],93%
same,Population Pyknosed Nuclei (%),[7],10%
same,Population Tubulin-Different-Phenotype (%),[7],32%
same,Total Cell Count,[7],478
same,Population Apoptotic (%),[8],63%
same,Population Fragmented Nuclei (%),[8],10%
same,Population Healthy Nuclei (%),[8],73%
same,Population Hoechst High Intensity Objects (%),[8],17%
same,Population Membrane Permeable-Phenotype (%),[8],1%
same,Population Mitochondria Different-Phenotype (%),[8],58%
same,Population Mitotic Cells (%),[8],36%
same,Population Normal (%),[8],82%
same,Population Pyknosed Nuclei (%),[8],16%
same,Population Tubulin-Different-Phenotype (%),[8],29%
same,Total Cell Count,[8],332
same,Population Apoptotic (%),[9],30%
same,Population Fragmented Nuclei (%),[9],11%
same,Population Healthy Nuclei (%),[9],81%
same,Population Hoechst High Intensity Objects (%),[9],2%
same,Population Membrane Permeable-Phenotype (%),[9],1%
same,Population Mitochondria Different-Phenotype (%),[9],11%
same,Population Mitotic Cells (%),[9],69%
same,Population Normal (%),[9],97%
same,Population Pyknosed Nuclei (%),[9],6%
same,Population Tubulin-Different-Phenotype (%),[9],13%
same,Total Cell Count,[9],878
same,Population Apoptotic (%),[10],38%
same,Population Fragmented Nuclei (%),[10],14%
same,Population Healthy Nuclei (%),[10],79%
same,Population Hoechst High Intensity Objects (%),[10],4%
same,Population Mitochondria Different-Phenotype (%),[10],23%
same,Population Mitotic Cells (%),[10],61%
same,Population Normal (%),[10],95%
same,Population Pyknosed Nuclei (%),[10],5%
same,Population Tubulin-Different-Phenotype (%),[10],12%
same,Total Cell Count,[10],608
same,Population Apoptotic (%),[11],26%
same,Population Fragmented Nuclei (%),[11],14%
same,Population Healthy Nuclei (%),[11],78%
same,Population Hoechst High Intensity Objects (%),[11],4%
same,Population Membrane Permeable-Phenotype (%),[11],1%
same,Population Mitochondria Different-Phenotype (%),[11],23%
same,Population Mitotic Cells (%),[11],73%
same,Population Normal (%),[11],95%
same,Population Pyknosed Nuclei (%),[11],6%
same,Population Tubulin-Different-Phenotype (%),[11],20%
same,Total Cell Count,[11],734
same,Population Apoptotic (%),[12],47%
same,Population Fragmented Nuclei (%),[12],16%
same,Population Healthy Nuclei (%),[12],73%
same,Population Hoechst High Intensity Objects (%),[12],10%
same,Population Mitochondria Different-Phenotype (%),[12],40%
same,Population Mitotic Cells (%),[12],52%
same,Population Normal (%),[12],89%
same,Population Pyknosed Nuclei (%),[12],9%
same,Population Tubulin-Different-Phenotype (%),[12],23%
same,Total Cell Count,[12],383
